Shown are actives, neighbours in structure and some others; about 2.3% of the full set was active somewhere.
sPLA2-III inh = Inhibits HGIII-sPLA2 liposome hydrolysis, primary screen | hit rate 0.56% among 370,000 | AID 743126 | Q9NZ20 | inhibition, % at 12.2 µM | QFRET BODIPY PC-A2 liposome hydrolysis, fluorescence;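 active = inhibition above mean plus 3 SD of compounds lying within the high and low control bounds, cut at about 19% in these data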;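 also: 0% = median of test compound wells and 100% = no enzyme DMSO wells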
Target sequence (Q9NZ20 whole entry, looked up): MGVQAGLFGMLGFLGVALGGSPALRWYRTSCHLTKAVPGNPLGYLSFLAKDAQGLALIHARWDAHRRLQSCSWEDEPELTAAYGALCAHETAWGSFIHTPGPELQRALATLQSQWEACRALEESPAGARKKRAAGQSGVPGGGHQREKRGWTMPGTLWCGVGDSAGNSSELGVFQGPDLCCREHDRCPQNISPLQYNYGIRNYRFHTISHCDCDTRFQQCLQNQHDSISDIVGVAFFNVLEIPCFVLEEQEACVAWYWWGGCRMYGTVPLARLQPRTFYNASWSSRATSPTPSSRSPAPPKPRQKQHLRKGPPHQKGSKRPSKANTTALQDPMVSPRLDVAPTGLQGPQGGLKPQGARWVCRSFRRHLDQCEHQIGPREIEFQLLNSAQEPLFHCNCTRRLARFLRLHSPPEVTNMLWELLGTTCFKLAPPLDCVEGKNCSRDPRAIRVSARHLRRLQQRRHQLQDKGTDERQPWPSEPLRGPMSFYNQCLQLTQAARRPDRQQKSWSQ
ASAP1 inh = ASAP1 ArfGAP inhibition; ASAP1-stimulated ARF1 GTP hydrolysis, GDP FP detection; inhibition, % at 16.5 µM; hit rate 0.19% among 360,000; Q9ULH1; in the data active = inhibition above about 25%;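 also: 0% = vehicle with enzyme and substrate and 100% = no enzyme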
Calb FLC = C. albicans growth modulation with fluconazole | AID 1979 | growth inhibition, % (no concentration beside the values) | hit rate 0.57% among 300,000 | C. albicans CaCi-2 + fluconazole, Alamar Blue growth, 48 h;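 active = growth inhibition above about 58% in most replicates, limit read from the data, passing the limit was not always enough; inconclusive = exactly half the replicates above a set limit; inactive = most replicates below a set limit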;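 also: all wells also contain fluconazole at 8 µg/ml as a sub-toxic cotreatment; 0% = median of DMSO wells and 100% = median of geldanamycin control wells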
SKKanGAS inh = blocks kanamycin growth of S. pyogenes SKKanGAS strain; BacTiter-Glo, 6 h; inhibition, % at 7.5 µM; hit rate 1.3% among 300,000;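 active = mean replicate score, as percent of positive control median, at least 50; inconclusive = mean below 50 but one replicate at or above 50; inactive = mean and every replicate below 50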;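 also: strain carries kanamycin resistance gene driven by streptokinase promoter and grows in 40 µg/ml kanamycin; loss of luminescence reflects streptokinase promoter inhibition or plain growth inhibition; 0% = median of DMSO wells and 100% = positive control at its reference dose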
ARFGAP1 inhibitor = rat ARFGAP1 inhibition | Q62848 | Arfgap1-stimulated ARF1 GTP hydrolysis, GDP FP detection | inhibition, % at 16.5 µM | hit rate 0.26% among 360,000 | AID 651572;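 active = inhibition above a per-plate limit, mean inhibition of low control wells plus 3 SD, cut at about 25% in these data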;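 also: 0% = DMSO wells with enzyme and 100% = wells lacking Arfgap1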
Target sequence (Q62848 1-136 limits assumed): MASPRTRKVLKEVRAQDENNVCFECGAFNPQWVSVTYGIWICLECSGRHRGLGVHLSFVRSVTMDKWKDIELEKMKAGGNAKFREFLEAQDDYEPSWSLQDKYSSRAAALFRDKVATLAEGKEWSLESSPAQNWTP
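System: truncated rat Arfgap1 GAP domain / Medium: HEPES-based buffer, pH 7.5 / Also added: N-terminally truncated human ARF1-GTP substrate / Incubation: enzyme reaction 120 min at 25 °C after 20 min preincubation / Measured by: FP of antibody-bound GDP Alexa 633 tracer, ex 620/em 688 nm / Replicates: singlicate, each compound tested once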
Active calls of the source: *; ? = inconclusive; · = no result shown.

SMILES | sPLA2-III inh | ASAP1 inh | Calb FLC | SKKanGAS inh | ARFGAP1 inhibitor
CCOc1ccc(CCN2CN(C3CCCCC3)CNC2=S)cc1OCC | 18 | 4 | 1 | -6 | 8
COc1cc2c(c(OC)c1OC)CC(=O)N(C)CC2 | 14 | -2 | -2 | 13 | -17
O=C(Nc1nccs1)c1ccc(-c2ccc(Cl)cc2Cl)o1 | 2 | -5 | -8 | 16 | -12
C#CCNC(=O)C[C@H]1C[C@@]2(C(=O)OC)C(=C[C@H](C3CCCC3)O[C@@H]2C)N(Cc2cccc3ccccc23)C1=O | -13 | · | · | · | ·
O=c1cc(O)nc(SCc2ccc(Cl)cc2)[nH]1 | -4 | -11 | 10 | 104* | -13
CC(C)C[C@H](NC(=O)c1[nH]cnc1C(=O)N[C@@H](C)C(=O)OC(C)(C)C)C(=O)OCc1ccccc1 | -13 | 8 | -7 | 73* | 14
CCN(CC)CCNC(=O)c1cn(-c2ccccc2)nc1-c1cccs1 | 5 | -3 | -10 | 6 | 12
COc1ccc(-c2cc(C3CCN(Cc4cccc(C(F)(F)F)c4)CC3)[nH]n2)cc1 | -22 | 8 | 70* | ? | 8
CN(C)S(=O)(=O)c1cccc(NC(=S)N/N=C/c2cccc(O)c2)c1 | -9 | 6 | -19 | -4 | 14
CN1CCN(C(c2ccc(C(F)(F)F)cc2)c2cc(Cl)c3cccnc3c2O)CC1 (centres undefined) | 12 | 13 | 100* | 104* | 5
O=C(N/N=C/c1ccc(O)c([N+](=O)[O-])c1)c1ccncc1 | 4 | -5 | 1 | -1 | 2
O=C1C[C@@H](c2ccccc2)N=C2N(CC3CC3)C/C(=C/c3ccccc3)N12 | -8 | · | · | · | ·
CCOc1cccc(/C=N/NC(=O)c2ccc3c(c2)OCCO3)c1O | -11 | 8 | 1 | 95* | -15
O=C(CSC1=NNC(c2ccccn2)S1)Nc1ccc(C(F)(F)F)cc1 (centres undefined) | 1 | 0 | -1 | 48 | 8
Brc1cc(-c2ccccc2)nc(-c2ccccc2)n1 | 0 | 1 | 2 | 51* | 8
Cc1ccc(-c2nn(-c3ccccc3)cc2C=C2C(=O)CC(C)(C)CC2=O)cc1 | 5 | -8 | -4 | 2 | 0
O=C(Nc1nc(-c2ccccc2)cs1)Nc1ccc(F)cc1F | -10 | -1 | -6 | -5 | -8
CCCn1c(NC(=O)C2CCN(S(=O)(=O)c3cccs3)CC2)nc2ccccc21 | -4 | 1 | -5 | 51* | -3
FC(F)(F)c1ccccc1NC(=S)NN=C1CCCCCC1 | 5 | -5 | 95* | -34 | 2
CNC(=O)/C(C#N)=C\c1cc(C)n(-c2ccc(N3CCOCC3)cc2)c1C | -3 | -7 | 13 | 62* | -3
COc1ccc2c(c1)OC[C@H]1[C@H]2N2C(=O)c3ccc(C)cc3NC(=O)[C@@]2(C)[C@H]1c1ccccc1 | 40* | 8 | · | · | -5
CC(C)OC(=O)c1cccnc1N1CCN(c2cccc(Cl)c2)CC1 | 7 | -17 | -9 | 60* | -14
COC(=O)[C@]12C[C@H](CC(=O)NCc3cccc4ccccc34)C(=O)N(Cc3cccc4ccccc34)C1=C[C@H](C1CCCC1)O[C@@H]2C | -7 | · | · | · | ·
Cc1ccccc1C(=O)Nc1nnc(-c2ccc(F)cc2)o1 | 1 | 8 | 89* | 61* | -11
COC(=O)[C@]12C[C@H](CC(=O)NCC34CC5CC(CC(C5)C3)C4)C(=O)N(Cc3ccc4c(c3)OCO4)C1=C[C@H](COCc1ccccc1)O[C@@H]2C | -5 | -2 | · | · | -3
SMILES | sPLA2-III inh | ASAP1 inh | Calb FLC | SKKanGAS inh | ARFGAP1 inhibitor
CCCCn1c(N)c(N(CCC(C)C)C(=O)c2c(CC)noc2C)c(=O)[nH]c1=O | 17 | -11 | · | · | 7
Cc1cc(C)c(S(=O)(=O)/N=C2\C=C(Nc3ccc(C(=O)O)cc3)C(=O)c3ccccc32)c(C)c1 | -13 | 21 | 35 | 112* | -1
O=C(COc1cccc(F)c1)Nc1nc(-c2ccccn2)cs1 | 1 | -9 | · | · | -11
CC1=C(CC[C@@H](C)CO)OC2CC3C4CCC5CC(O)CCC5(C)C4CC(=O)C3(C)C12 (some centres undefined) | 7 | 0 | 87* | 3 | -2
CCCCCc1ccc(NC(=O)OCCN2C(=O)CCC23CCC(c2ccccc2)CC3)cc1 (centres undefined) | 8 | · | · | · | ·
CC1(C)CC(N2CCCC2)=CC(=[N+]2CCCCCC2)C1 | 3 | 4 | 88* | -19 | 2
CC(=O)SC(C[N+](=O)[O-])c1cn(C(C)=O)c2ccccc12 (centres undefined) | -4 | -6 | 112* | 3 | 0
O=c1cc(-c2ccccc2Cl)oc2c([N+](=O)[O-])c(O)cc(O)c12 | -16 | -11 | 35 | 26 | -2
CC1CCN(c2ccc(C(=O)O)cc2NS(=O)(=O)c2cccc3cccnc23)CC1 | -1 | · | · | · | ·
CC1CC(C)CN(S(=O)(=O)c2ccc(C(=O)Nc3nnc(-c4cccs4)o3)cc2)C1 (centres undefined) | -16 | 11 | -7 | 82* | -6
CCCN1CCCCC(NC(=O)c2ccc(C)cc2C)C1=O (centres undefined) | 10 | -5 | · | · | 2
O=C(NC(NC(=S)Nc1c(Cl)cc(Cl)cc1Cl)C(Cl)(Cl)Cl)OCc1ccccc1 (centres undefined) | 0 | -1 | -8 | 86* | -2
CC(C)C(=O)Nc1ccc(C(=O)N/N=C/c2cc(Br)cc(Br)c2O)cc1 | 12 | 12 | -14 | 68* | -1
NC(=O)c1ncn2c(=O)n(CCCl)nnc12 | 18 | -2 | · | · | -10
Cc1cc(/C=C2\SC(=S)NC2=O)c(C)n1-c1ccc(O)cc1 | 13 | 9 | 15 | 100* | 7
Cc1cccc(OCC(=O)Nc2ccccc2N2CCCCC2)c1C | 9 | -6 | 0 | 70* | -2
Oc1ccc(Cl)cc1C1=NNC(c2cccs2)C1 (centres undefined) | -9 | -1 | -14 | 61* | -3
CCN(CC)C(=O)CC[C@H]1CC[C@]2(CCCN(S(C)(=O)=O)C2)O1 | 1 | · | · | · | ·
O=c1cc(-c2ccc([N+](=O)[O-])cc2)nc2cc(-c3ccc(F)cc3)[nH]n12 | 5 | 15 | 1 | 68* | -7
CCOC(=O)[C@H]1[C@H]2COc3cc(OC)ccc3[C@@H]2N2C(=O)c3ccc(F)cc3NC(=O)[C@@]12C | 15 | -2 | · | · | 6
Cc1sc2ncnc(N/N=C/c3ccccc3O)c2c1C | 4 | -1 | 34 | 94* | 6
COC(=O)[C@]12C=CCN1[C@@H](c1ccc(C(F)(F)F)cc1)c1c(c3ccccc3n1S(=O)(=O)c1ccc(C)cc1)C2 | 9 | · | · | · | ·
COc1ccc(Cn2ccc3ccc(-c4ccc5ccn(C(=O)C6CC6)c5c4)cc32)cc1 | -7 | · | · | · | ·
Cc1ccc(NCCC(=O)c2cccs2)cc1 | 4 | -1 | 2 | 2 | 4
O=C(N/N=C/c1cccnc1)c1cc2ccccc2o1 | -3 | 1 | -4 | -3 | 18
COc1cc([C@@H]2c3cc4c(cc3[C@@H](NC3CCN(Cc5ccccc5)CC3)[C@H]3COC(=O)[C@H]23)OCO4)cc(OC)c1O | · | · | 101* | 8 | ·
O=C(NC1CCCCN(Cc2cccc(F)c2)C1=O)c1ccc(F)cc1 (centres undefined) | 1 | · | · | · | ·
CC(=O)C1(C(=O)NCc2ccccc2)CC(c2ccccn2)=NO1 (centres undefined) | 14 | · | · | · | ·
COc1cnc(-c2ccccn2)nc1Oc1ccccc1 | 11 | 8 | 19 | 57* | 4

Screens deposited in PubChem BioAssay by several laboratories.
